One may read the inhibition as the percentage by which the read-out fell short of the control. By Ki is commonly meant the dissociation constant of the complex between target and ligand, obtained from inhibition or displacement. As usually defined, the IC50 is the point on the concentration scale where inhibition reaches its midpoint.

The source made the active and inactive calls. The calls are words filed in the database; no cut-off is given here.

T1 sequence (P08659 whole entry): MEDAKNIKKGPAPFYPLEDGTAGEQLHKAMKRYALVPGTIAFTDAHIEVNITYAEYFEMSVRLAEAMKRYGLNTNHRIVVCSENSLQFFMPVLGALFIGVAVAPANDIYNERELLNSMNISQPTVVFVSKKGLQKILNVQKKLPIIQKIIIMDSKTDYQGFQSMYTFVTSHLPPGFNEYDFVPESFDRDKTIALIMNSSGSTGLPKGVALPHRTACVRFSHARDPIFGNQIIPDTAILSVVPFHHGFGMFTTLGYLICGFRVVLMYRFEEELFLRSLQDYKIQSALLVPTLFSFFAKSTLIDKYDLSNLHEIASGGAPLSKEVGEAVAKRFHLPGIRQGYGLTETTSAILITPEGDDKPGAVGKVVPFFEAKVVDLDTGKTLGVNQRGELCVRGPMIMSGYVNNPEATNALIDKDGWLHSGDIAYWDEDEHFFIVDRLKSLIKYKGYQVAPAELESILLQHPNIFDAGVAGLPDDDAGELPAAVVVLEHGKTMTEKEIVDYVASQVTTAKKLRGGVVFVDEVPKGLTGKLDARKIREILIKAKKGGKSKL

The target of the first assay is Luciferin 4-monooxygenase (Photinus pyralis) (UniProt P08659). The assay is described as follows: Uncompetitive inhibition of Photinus pyralis luciferase using 50 uM D-luciferin as substrate after 20 mins by Lineweaver-Burk plot in presence of 25 to 500 uM ATP. The procedure, abridged: (§1)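 ATP-dependence kinetics: 32 nM P. pyralis luciferase in pH 7.8 glycine-Tris/EDTA/MgSO4 buffer, preincubated 20 min with inhibitor in the dark at room temperature. ATP varied 25–500 µM with D-luciferin fixed at 50 µM, read by bioluminescence. Double-reciprocal plots were examined. Apparent Km and Vmax came from nonlinear Michaelis–Menten fitting. Three independent assays in triplicate.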
Luciferin 4-monooxygenase (Photinus pyralis), sequence (P08659 whole entry): as above
On to `CC(C)n1ccc2c(Oc3ccc(N)cc3)ncnc21`, for which the inhibition entry is “Active”.

The target of a further assay is T1, Luciferin 4-monooxygenase (Photinus pyralis, UniProt P08659). The assay can be described thus: Uncompetitive inhibition of Photinus pyralis luciferase using 50 uM D-luciferin as substrate after 20 mins by nonlinear regression analysis in presence of 25 to 500 uM ATP. The procedure, abridged:
as §1
Turning to `CC(C)n1ccc2c(Oc3ccc(N)cc3)ncnc21`, the inhibition constant (Ki) was 340 nM.

In another assay the target is T1, Luciferin 4-monooxygenase. The assay can be described thus: Competitive inhibition of Photinus pyralis luciferase using 3.125 to 200 uM D-luciferin as substrate after 20 mins by Michaelis-Menten plot in presence of 250 uM ATP. The procedure, abridged: (§2)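 Photinus pyralis firefly luciferase (32 nM) in buffer A (1 M glycine-Tris, 10 mM EDTA, 100 mM MgSO4, pH 7.8) preincubated with inhibitor or buffer 20 min in the dark at room temperature. D-luciferin varied 3.125–200 µM with ATP fixed at 250 µM. Luminescence read. Apparent Km and Vmax from nonlinear Michaelis–Menten fit. Three independent assays in triplicate.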
As for `CC(C)n1ccc2c(Oc3ccc(N)cc3)ncnc21`, the inhibitory constant (Ki) worked out at 1430 nM.

Another assay concerns the target T1, Luciferin 4-monooxygenase. The assay can be described thus: Mixed-type inhibition of Photinus pyralis luciferase using D-luciferin as substrate after 20 mins by Michaelis-Menten plot. Summed up:
as §2
As for `CC(C)n1ccc2c(Oc3ccc(N)cc3)ncnc21`, the affinity corresponds to a Ki of 220 nM.

The target of another assay is Luciferin 4-monooxygenase (Photinus pyralis) (UniProt P08659). The assay is described as follows: Mixed-type inhibition of Photinus pyralis luciferase using D-luciferin as substrate at 10 uM after 20 mins by bioluminescence assay.
`COc1ccc(Cn2ccc3c(Oc4ccc(N)cc4)ncnc32)cc1` came in with an inhibition of 26%.

As for `CCOC(=O)Cn1ccc2c(Oc3ccc(N)cc3)ncnc21`, the inhibition was determined as 33%.

`NC(=O)Cn1ccc2c(Oc3ccc(N)cc3)ncnc21`: the inhibition was 21%. Still for that read-out and setting: to `Nc1ccc(Oc2ncnc3c2ccn3Cc2ccc(C(F)(F)F)cc2)cc1` belongs 7%; to `Cn1ccc2c(Oc3ccc(N)cc3)ncnc21`, 48%; to `CC(C)n1ccc2c(Oc3ccc(N)cc3)nc(S(C)(=O)=O)nc21`, 9%.

In turn, `Nc1ccc(Oc2ncnc3c2ccn3Cc2ccccc2)cc1` registered an inhibition of 46%. In turn, `CSc1nc(Oc2ccc(N)cc2)c2ccn(C(C)C)c2n1` came in with an inhibition of 31%.

In the case of `Nc1ccc(Oc2ncnc3[nH]ccc23)cc1`, the inhibition is 19%.

For a further assay, the target named is T1, Luciferin 4-monooxygenase. The assay can be described thus: Mixed-type inhibition of Photinus pyralis luciferase using D-luciferin as substrate after 20 mins by bioluminescence assay. Summed up:
as §2
`CC(C)n1ccc2c(Oc3ccc(N(C)C)cc3)ncnc21` came in with a half-maximal inhibitory concentration (IC50) of 180 nM.

For `CNc1ccc(Oc2ncnc3c2ccn3CC(C)(C)C)cc1`, the midpoint of inhibition, the IC50, lay at 70 nM. On the same count and under the same terms, to `C=C(C)Cn1ccc2c(Oc3ccc(N)cc3)ncnc21` belongs 120 nM; to `CC(C)n1ccc2c(Oc3ccc(N)cc3)nc(N)nc21`, 10800 nM. On the same count and under the same terms, in the case of `C=C(C)Cn1ccc2c(Oc3ccc(N(C)C)cc3)ncnc21` it was 90 nM. The same measure, in the same setting: to `CCn1ccc2c(Oc3ccc(N)cc3)ncnc21` belongs 3510 nM; to `C=C(C)Cn1ccc2c(Oc3ccc(NC)cc3)ncnc21`, 60 nM.

`CC(C)n1ccc2c(Oc3ccc(N)cc3)ncnc21` had an IC50 of 360 nM.

`CC(C)CCn1ccc2c(Oc3ccc(N)cc3)ncnc21` returned an IC50 of 6460 nM.

In the case of `Nc1ccc(Oc2ncnc3c2ccn3C2CCCC2)cc1`, the midpoint of inhibition, the IC50, lay at 290 nM. On the same count and under the same terms, in the case of `CC(C)n1ccc2c(Oc3ccccc3N)ncnc21` it was 7300 nM; in that of `CN(C)c1ccc(Oc2ncnc3c2ccn3CC(C)(C)C)cc1`, 120 nM; in that of `CC(C)=CCn1ccc2c(Oc3ccc(N)cc3)ncnc21`, 7530 nM.

In the case of `CC(C)(C)Cn1ccc2c(Oc3ccc(N)cc3)ncnc21`, the IC50 is 80 nM.

Regarding `C=CCn1ccc2c(Oc3ccc(N)cc3)ncnc21`, the 50% inhibitory concentration (IC50) was 2240 nM. In turn, `CNc1ccc(Oc2ncnc3c2ccn3C(C)C)cc1` had an IC50 of 130 nM. Still for that read-out and setting: to `CC(C)Cn1ccc2c(Oc3ccc(N)cc3)ncnc21` belongs 310 nM. `CC(C)n1ccc2c(Oc3cccc(N)c3)ncnc21` yielded a half-inhibitory concentration (IC50) of 14700 nM. Still for that read-out and setting: in the case of `C=C=Cn1ccc2c(Oc3ccc(N)cc3)ncnc21` it was 9430 nM.
